Laboratory results from ChEMBL document CHEMBL5678799 (Biochem J, 2009).
Calls of active or inactive are those of the source. No cut-off for these calls is given here.

How the values were obtained:
[1] = molecular target: T1, mTORC1 (Homo sapiens) (UniProt P42345+Q8N122+Q9BVC4); details: HEK293, dose 30-1000 nM, time 30.0 min
[2] = molecular target: Ephrin type-B receptor 3 (Homo sapiens) (UniProt P54753); assay: Inhibition of recombinant human N-terminal His6-tagged EPHB3 (561 to 998 residues) expressed in Escherichia coli assessed as remaining activity at 10 uM using Poly(Glu, Tyr) as substrate incubated for 30 mins in presence of [gamma-33P]ATP by filter binding method relative to control
Summary of the method: (§1)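 Panel assays were run for 30 min at 21 °C, within the linear range for time and enzyme. […] Results are percent activity remaining relative to compound-free control, averaged from triplicate ± S.D.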

[3] = molecular target: Tyrosine-protein kinase SYK (Homo sapiens) (UniProt P43405); assay: Inhibition of recombinant human N-terminal His6-tagged SYK (1 to 635 residues) expressed in baculovirus infected Sf21 cells assessed as remaining activity at 10 uM using Poly (Glu,Tyr) as substrate incubated for 30 mins in presence of [gamma-33P]ATP by filter binding assay relative to control
[4] = molecular target: Casein kinase I isoform delta (Homo sapiens) (UniProt P48730); assay: Inhibition of recombinant human N-terminal GST-tagged CK1delta (1 to 415 residues) expressed in Escherichia coli assessed as remaining activity at 10 uM using RRKDLHDDEEDEAMSITA as substrate incubated for 30 mins in presence of [gamma-33P]ATP by filter binding method relative to control
Summary of the method: (§2)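 Robotic radiometric panel assay, 30 min at room temperature (21 °C), with 10 mM magnesium acetate. […] Compound at 1 or 10 µM. Residual activity expressed relative to compound-free control; triplicate average ± S.D.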

[5] = molecular target: Mitogen-activated protein kinase; ERK1/ERK2 (Homo sapiens) (UniProt P27361+P28482); assay: Inhibition of ERK1/2 in serum starved/PMA-stimulated HEK293 cells assessed as reduction in RSK phosphorylation at S227 residues at 1 uM incubated for 30 mins by immunoblot analysis; assay type: cell-based
[6] = molecular target: MAP kinase-activated protein kinase 2 (Homo sapiens) (UniProt P49137); assay: Inhibition of recombinant human N-terminal GST/C-terminal Myc-tagged MAPKAPK2 (46 to 400 residues) expressed in Escherichia coli assessed as remaining activity at 1 uM using KKLNRTLSVA as substrate incubated for 30 mins in presence of [gamma-33P]ATP by filter binding method relative to control
Summary of the method: (§3)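 Incubations ran robotically for 30 min at room temperature (21 °C) under linear conditions. Results are percent activity remaining versus controls without compound, as the mean of triplicates ± S.D.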

[7] = molecular target: Phosphatidylinositol 3-kinase catalytic subunit type 3 (Homo sapiens) (UniProt Q8NEB9); assay: Inhibition of VPS34 (unknown origin) assessed as remaining activity at 10 uM using phosphatidylinositol as substrate incubated for 60 mins in presence of ATP relative to control
[8] = molecular target: T1, mTORC1 (Homo sapiens); details: HEK293, dose 100-300 nM, time 30.0 min
[9] = molecular target: Calcium/calmodulin-dependent protein kinase kinase 2 (Homo sapiens) (UniProt Q96RR4); assay: Inhibition of recombinant human N-terminal GST-tagged CAMKKbeta (1 to 541 residues) expressed in Escherichia coli assessed as remaining activity at 1 uM using DGEFLRTSCGSPNYAARRR as substrate incubated for 30 mins in presence of [gamma-33P]ATP by filter binding method relative to control
Summary of the method: as §2

[10] = molecular target: Phosphatidylinositol 4-phosphate 3-kinase C2 domain-containing subunit beta (Homo sapiens) (UniProt O00750); assay: Inhibition of PI3KC2beta (unknown origin) assessed as remaining activity at 1 uM using phosphatidylinositol as substrate incubated for 30 mins in presence of ATP relative to control
Summary of the method: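 PI3KC2β assayed with 20 μM phosphatidylinositol, 0.2 mM ATP, 2 mM MgCl2, in Tris/HCl pH 7.5 with CHAPS, 30 min at room temperature. Stopped with EDTA, product detected by time-resolved FRET competition with PtdIns3P–biotin and SGK PX domain. Activity as % of no-compound control, triplicate.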

[11] = molecular target: Tyrosine-protein kinase Lck (Homo sapiens) (UniProt P06239); assay: Inhibition of recombinant human N-terminal His6-tagged LCK (2 to 509 residues) expressed in baculovirus infected Sf21 cells assessed as remaining activity at 1 uM using KVEKIGEGTYGVVYK as substrate incubated for 30 mins in presence of [gamma-33P]ATP by filter binding method relative to control
Summary of the method: (§4)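 Assays ran 30 min at 21 °C, robotically and in the linear range. Remaining activity is given relative to incubations lacking compound, as the average of triplicate determinations ± S.D.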

[12] = molecular target: cAMP-dependent protein kinase catalytic subunit alpha (Homo sapiens) (UniProt P17612); assay: Inhibition of recombinant human N-terminal GST-tagged PKAalpha (2 to 351 residues) expressed in Escherichia coli assessed as remaining activity at 1 uM using Kemptide as substrate incubated for 30 mins in presence of [gamma-33P]ATP by filter binding method relative to control
Summary of the method: as §1

[13] = tested on: Serine/threonine-protein kinase Sgk1 (Homo sapiens), O00141 [S422D]; assay: Inhibition of recombinant human His6-tagged SGK1 S422D mutant (60 to 431 residues) expressed in baculovirus infected Sf21 cells assessed as remaining activity at 10 uM using GRPRTSSFAEGKK as substrate incubated for 30 mins in presence of [gamma-33P]ATP by filter binding method relative to control
Summary of the method: as §3

[14] = molecular target: Serine/threonine-protein kinase PAK 4 (Homo sapiens) (UniProt O96013); assay: Inhibition of recombinant human N-terminal GST-tagged PAK4 (2 to 519 residues) expressed in Escherichia coli assessed as remaining activity at 10 uM using RRRLSFAEPG as substrate incubated for 30 mins in presence of [gamma-33P]ATP by filter binding method relative to control
Summary of the method: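 Radiometric kinase panel run robotically at room temperature (21 °C) for 30 min, linear in time and enzyme. […] Activity is expressed as percent of control without compound, from triplicate determinations ± S.D.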

[15] = molecular target: T1, mTORC1 (Homo sapiens); details: HEK293, dose 30-1000 nM, time 30.0 min; remark: listed apart in the source
[16] = molecular target: Serine/threonine-protein kinase BRSK2 (Homo sapiens) (UniProt Q8IWQ3); assay: Inhibition of recombinant human N-terminal His6-tagged BRSK2 (2 to 674 residues) expressed in baculovirus infected Sf21 cells assessed as remaining activity at 10 uM using KKLNRTLSFAEPG as substrate incubated for 30 mins in presence of [gamma-33P]ATP by filter binding method relative to control
Summary of the method: as §4

T1 sequence (Q8N122 whole entry, looked up, other chains not shown, the tested form may be a part): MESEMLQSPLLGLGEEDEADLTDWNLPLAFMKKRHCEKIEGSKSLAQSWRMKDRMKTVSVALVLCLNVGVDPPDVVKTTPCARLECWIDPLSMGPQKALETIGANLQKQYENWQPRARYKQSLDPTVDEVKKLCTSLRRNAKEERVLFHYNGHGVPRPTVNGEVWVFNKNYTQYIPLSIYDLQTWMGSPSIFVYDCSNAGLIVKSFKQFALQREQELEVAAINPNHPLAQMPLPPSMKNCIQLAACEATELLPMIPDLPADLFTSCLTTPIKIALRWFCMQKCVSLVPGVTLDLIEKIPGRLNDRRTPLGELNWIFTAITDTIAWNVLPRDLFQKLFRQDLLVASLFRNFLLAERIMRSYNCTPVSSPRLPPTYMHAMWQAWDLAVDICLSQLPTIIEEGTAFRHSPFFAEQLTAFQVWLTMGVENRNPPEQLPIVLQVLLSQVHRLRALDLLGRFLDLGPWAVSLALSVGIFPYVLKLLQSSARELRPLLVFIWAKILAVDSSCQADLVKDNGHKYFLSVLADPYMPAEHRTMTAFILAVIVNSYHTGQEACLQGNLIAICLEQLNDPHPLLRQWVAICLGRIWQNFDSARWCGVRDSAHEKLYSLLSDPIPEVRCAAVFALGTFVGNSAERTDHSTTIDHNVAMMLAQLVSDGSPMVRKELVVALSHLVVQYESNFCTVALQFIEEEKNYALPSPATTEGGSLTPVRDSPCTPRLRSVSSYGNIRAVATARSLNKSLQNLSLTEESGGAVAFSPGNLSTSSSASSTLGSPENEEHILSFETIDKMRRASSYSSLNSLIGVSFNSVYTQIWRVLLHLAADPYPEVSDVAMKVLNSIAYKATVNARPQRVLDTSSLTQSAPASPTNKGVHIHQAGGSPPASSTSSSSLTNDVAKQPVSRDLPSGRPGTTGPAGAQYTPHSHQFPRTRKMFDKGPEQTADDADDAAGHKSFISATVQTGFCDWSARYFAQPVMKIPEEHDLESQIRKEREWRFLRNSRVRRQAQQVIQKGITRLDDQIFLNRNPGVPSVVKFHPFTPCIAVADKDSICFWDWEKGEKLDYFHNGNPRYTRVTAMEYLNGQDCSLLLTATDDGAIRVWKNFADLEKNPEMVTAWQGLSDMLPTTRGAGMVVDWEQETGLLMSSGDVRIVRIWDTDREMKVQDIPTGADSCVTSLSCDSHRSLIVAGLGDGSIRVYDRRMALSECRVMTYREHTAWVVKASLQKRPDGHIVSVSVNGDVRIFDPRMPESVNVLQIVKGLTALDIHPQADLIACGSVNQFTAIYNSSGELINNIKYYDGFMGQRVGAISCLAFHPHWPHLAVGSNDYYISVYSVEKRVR
T1 sequence (Q9BVC4 whole entry, looked up, other chains not shown, the tested form may be a part): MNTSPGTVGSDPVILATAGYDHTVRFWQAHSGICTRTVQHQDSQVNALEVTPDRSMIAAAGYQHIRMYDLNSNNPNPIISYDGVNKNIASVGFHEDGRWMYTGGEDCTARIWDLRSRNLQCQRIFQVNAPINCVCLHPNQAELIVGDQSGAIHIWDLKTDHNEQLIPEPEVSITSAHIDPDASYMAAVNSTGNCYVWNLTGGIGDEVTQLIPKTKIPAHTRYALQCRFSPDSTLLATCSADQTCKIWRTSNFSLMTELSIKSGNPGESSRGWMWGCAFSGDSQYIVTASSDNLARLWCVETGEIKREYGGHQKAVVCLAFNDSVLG
Chain of Serine/threonine-protein kinase Sgk1 (Homo sapiens), O00141 [S422D] (O00141 whole entry S422D, the tested form may be a part): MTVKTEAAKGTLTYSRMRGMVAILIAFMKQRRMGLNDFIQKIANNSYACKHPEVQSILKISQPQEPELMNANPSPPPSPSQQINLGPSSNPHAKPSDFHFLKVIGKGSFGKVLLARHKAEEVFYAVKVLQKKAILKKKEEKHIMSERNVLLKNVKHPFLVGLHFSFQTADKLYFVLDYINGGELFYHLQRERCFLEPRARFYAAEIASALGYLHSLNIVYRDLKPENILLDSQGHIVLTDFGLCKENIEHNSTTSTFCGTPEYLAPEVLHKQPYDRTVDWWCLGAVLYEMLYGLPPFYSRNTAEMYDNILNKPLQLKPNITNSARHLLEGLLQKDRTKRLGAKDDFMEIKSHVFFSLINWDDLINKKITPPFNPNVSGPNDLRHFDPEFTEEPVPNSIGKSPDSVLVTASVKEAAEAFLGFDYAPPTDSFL
Chain of Ephrin type-B receptor 3 (Homo sapiens) (P54753 whole entry, the tested form may be a part): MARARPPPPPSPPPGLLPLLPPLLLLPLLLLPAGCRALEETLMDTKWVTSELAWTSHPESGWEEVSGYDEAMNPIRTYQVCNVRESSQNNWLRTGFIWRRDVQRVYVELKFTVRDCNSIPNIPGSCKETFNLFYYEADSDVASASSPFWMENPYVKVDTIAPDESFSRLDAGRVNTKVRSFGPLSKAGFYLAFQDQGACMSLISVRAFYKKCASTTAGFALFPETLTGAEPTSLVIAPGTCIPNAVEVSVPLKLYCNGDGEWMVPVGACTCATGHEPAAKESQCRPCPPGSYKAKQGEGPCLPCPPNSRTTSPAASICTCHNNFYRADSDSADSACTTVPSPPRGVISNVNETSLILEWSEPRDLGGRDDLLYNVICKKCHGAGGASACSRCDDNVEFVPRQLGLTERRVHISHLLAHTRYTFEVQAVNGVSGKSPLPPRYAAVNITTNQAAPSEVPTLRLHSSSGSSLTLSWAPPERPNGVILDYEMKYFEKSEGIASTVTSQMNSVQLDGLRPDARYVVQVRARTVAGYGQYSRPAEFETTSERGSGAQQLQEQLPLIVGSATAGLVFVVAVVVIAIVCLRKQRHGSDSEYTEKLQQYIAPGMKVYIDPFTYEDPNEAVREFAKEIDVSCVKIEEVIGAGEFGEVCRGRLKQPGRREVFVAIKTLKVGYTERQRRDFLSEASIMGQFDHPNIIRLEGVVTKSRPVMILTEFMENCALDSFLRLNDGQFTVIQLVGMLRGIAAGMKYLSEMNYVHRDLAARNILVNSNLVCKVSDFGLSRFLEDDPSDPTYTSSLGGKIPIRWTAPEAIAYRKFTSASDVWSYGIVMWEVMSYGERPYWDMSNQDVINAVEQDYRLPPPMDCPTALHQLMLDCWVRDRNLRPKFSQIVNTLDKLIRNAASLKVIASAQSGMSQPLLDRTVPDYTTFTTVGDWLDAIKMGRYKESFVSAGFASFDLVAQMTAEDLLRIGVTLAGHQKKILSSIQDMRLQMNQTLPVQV
Chain of Serine/threonine-protein kinase PAK 4 (Homo sapiens) (O96013 whole entry, looked up, the tested form may be a part): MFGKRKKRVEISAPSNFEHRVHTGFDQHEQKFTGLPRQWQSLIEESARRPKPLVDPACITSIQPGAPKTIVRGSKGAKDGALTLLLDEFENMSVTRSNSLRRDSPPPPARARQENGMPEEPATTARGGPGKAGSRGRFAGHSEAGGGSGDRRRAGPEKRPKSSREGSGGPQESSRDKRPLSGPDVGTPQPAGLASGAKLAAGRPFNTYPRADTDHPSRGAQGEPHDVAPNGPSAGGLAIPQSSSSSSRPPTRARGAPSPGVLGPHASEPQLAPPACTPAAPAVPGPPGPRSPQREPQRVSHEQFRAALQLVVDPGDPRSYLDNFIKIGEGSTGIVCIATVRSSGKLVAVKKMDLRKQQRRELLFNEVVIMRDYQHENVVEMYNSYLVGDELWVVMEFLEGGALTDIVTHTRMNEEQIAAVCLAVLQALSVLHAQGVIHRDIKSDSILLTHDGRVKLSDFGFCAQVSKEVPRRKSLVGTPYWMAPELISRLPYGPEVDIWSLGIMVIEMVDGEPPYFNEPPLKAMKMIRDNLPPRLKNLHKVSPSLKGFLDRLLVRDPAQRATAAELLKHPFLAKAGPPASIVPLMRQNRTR
Chain of MAP kinase-activated protein kinase 2 (Homo sapiens) (P49137 whole entry, looked up, the tested form may be a part): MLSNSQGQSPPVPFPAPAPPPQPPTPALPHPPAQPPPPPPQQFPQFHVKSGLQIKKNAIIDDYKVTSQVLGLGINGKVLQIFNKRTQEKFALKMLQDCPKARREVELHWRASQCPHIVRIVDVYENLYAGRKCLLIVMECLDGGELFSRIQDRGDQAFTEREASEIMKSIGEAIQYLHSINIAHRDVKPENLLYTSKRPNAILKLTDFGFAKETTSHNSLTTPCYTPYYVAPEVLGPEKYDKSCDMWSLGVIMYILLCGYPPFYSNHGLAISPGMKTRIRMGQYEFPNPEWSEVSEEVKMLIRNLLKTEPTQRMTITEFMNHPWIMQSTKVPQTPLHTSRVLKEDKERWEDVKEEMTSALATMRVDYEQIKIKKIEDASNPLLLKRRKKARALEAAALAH
Chain of Serine/threonine-protein kinase BRSK2 (Homo sapiens) (Q8IWQ3 whole entry, the tested form may be a part): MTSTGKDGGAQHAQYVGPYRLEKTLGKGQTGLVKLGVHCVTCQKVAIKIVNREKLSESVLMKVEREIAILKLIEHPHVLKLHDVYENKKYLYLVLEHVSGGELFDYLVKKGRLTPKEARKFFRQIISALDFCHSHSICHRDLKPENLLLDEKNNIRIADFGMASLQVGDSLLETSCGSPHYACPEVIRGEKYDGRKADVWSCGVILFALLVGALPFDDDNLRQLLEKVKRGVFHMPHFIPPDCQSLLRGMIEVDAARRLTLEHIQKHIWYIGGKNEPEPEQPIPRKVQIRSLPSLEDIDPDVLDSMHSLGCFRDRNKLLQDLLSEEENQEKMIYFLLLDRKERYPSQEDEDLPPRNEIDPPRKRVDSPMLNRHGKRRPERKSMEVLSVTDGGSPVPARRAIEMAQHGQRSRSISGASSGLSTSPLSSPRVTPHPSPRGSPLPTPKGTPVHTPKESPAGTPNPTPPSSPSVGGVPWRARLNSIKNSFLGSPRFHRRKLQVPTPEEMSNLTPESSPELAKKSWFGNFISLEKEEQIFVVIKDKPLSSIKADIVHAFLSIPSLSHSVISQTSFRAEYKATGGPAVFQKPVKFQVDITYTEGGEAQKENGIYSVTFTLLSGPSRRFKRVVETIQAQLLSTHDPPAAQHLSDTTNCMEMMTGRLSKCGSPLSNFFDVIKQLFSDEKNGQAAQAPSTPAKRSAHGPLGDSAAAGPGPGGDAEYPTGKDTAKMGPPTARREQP

SMILES: COc1ccc(-c2ccc3c(N4CCOCC4)nc(N4C[C@@H](C)O[C@@H](C)C4)nc3n2)cc1CO [Ku-0063794]
- inhibition [1]: Active
- Activity [2]: 78%
- Activity [3]: 83%
- Activity [4]: 109%
- inhibition [5]: inactive
- Activity [6]: 98%
- Activity [7]: 93%
- inhibition [8]: 100%
- Activity [9]: 108%
- Activity [10]: 126%
- Activity [11]: 69%
- Activity [12]: 115%
- Activity [13]: 64%
- Activity [14]: 75%
- inhibition [15]: Dose-Dependent Effect
- Activity [16]: 72%
